Data reported in ChEMBL document CHEMBL1240306, “Allosteric inhibitors of Bcr-abl-dependent cell proliferation” (Nat Chem Biol, 2006).
Active and inactive are the calls of the source. The rule behind the calls is not given here.

Assays:
[1] = Cytotoxic activity against mouse 32D Bcr-abl negative cells
[2] = Cytotoxic activity against mouse 32D cells transfected with p210 Bcr-abl; assay type: cell-based
[3] = target: Tyrosine-protein kinase ABL1 (Homo sapiens) (UniProt P00519); test: Binding affinity to phosphorylated human recombinant abl
Summary of the method: (§1)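 Recombinant human abl (1 μg), either Src-phosphorylated or tyrosine phosphatase-treated, incubated 1 h at 4 °C with immobilized GNF-3 resin; after five washes bound protein eluted by boiling in Laemmli buffer and detected by SDS-PAGE/anti-abl immunoblot. Immobilized methyl analogue used as control matrix.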

[4] = target: Tyrosine-protein kinase ABL1 (Homo sapiens) (UniProt P00519); test: Binding affinity to dephosphorylated human recombinant abl; summary of the method: as §1
[5] = target: Tyrosine-protein kinase ABL1 (Homo sapiens) (UniProt P00519); test: Displacement of abl from GNF2 resin using affinity chromatography at 1000 uM by competition binding assay

Tyrosine-protein kinase ABL1 (Homo sapiens), sequence (P00519 whole entry): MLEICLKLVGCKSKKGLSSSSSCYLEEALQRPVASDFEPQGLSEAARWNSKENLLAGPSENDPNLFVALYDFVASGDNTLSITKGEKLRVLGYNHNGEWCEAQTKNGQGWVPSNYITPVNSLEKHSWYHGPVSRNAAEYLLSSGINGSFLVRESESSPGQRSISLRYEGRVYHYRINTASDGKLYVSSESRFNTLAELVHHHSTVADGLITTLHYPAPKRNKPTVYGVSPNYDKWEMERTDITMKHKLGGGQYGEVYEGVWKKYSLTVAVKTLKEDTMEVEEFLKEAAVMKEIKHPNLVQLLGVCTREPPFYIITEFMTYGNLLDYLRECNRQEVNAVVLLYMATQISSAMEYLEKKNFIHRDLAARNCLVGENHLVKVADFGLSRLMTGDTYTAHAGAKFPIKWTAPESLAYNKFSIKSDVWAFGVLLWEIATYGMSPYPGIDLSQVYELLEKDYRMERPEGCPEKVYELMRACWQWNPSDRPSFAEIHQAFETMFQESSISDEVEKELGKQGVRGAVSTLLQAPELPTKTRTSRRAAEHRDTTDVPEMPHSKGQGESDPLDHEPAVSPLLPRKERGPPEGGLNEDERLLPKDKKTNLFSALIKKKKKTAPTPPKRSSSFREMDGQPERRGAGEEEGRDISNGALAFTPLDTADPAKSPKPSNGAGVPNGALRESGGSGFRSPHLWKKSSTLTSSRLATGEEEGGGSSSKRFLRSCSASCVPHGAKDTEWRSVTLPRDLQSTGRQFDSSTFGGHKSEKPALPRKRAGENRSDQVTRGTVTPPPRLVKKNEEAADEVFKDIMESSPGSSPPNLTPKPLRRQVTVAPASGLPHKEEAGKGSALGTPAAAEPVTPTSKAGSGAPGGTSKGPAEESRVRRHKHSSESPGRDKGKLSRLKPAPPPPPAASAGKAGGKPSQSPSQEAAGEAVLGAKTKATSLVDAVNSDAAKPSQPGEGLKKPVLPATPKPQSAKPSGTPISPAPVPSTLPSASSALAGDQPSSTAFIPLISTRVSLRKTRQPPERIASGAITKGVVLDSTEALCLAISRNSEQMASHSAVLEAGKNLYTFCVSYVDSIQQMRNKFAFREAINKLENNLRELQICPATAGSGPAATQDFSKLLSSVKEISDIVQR

Question: For FC(F)(F)Oc1ccc(Nc2cc(NCCN3CCOCC3)ncn2)cc1, which IC50 [1] is on record?
Answer: Its IC50 is > 40 µM.

Question: What about the IC50 [2] of the same compound?
Answer: Its IC50 is 0.4 µM.

Question: With NCCOCCOCCOCCOCCOCCNC(=O)c1cccc(-c2cc(Nc3ccc(OC(F)(F)F)cc3)ncn2)c1 as the compound, how does the Activity [3] read?
Answer: Its Activity is “Active”.

Question: And the Activity [4]?
Answer: The Activity was “Active”.

Question: For Nc1ncnc2c1ncn2[C@@H]1O[C@H](COP(=O)(O)OP(=O)(O)OP(=O)(O)O)[C@@H](O)[C@H]1O, which Activity [5] is on record?
Answer: Its Activity is “Active”.
